Data reported in paper PMC9989852 (Food and chemical toxicology : an international journal …, 2022).
Where “and” joins values, the source holds several entries; their conditions need not be identical. Equal entries are not always repeated.

Experiments:
[1] = test system: liver (caudate); experiment: Liver gene expression; assay type: in vivo, B6C3F1 mice; conditions: dermal, 28 days
Method in brief: (§1)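 Dosing was daily topical to both dorsal ears (25 μl/ear, acetone vehicle) in female B6C3F1 mice. Liver caudate lobe or half ear pinna was stored in RNAlater and homogenized in RLT buffer. RNA was isolated on RNeasy columns with DNase, and 1–2 μg was reverse-transcribed. TaqMan real-time PCR was read as 2−ΔΔCT vs vehicle, normalized to β-actin. Statistics: ANOVA/Dunnett's, or Kruskal-Wallis/Dunn's for unequal variance.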

[2] = test system: auricular draining lymph nodes (dLNs); experiment: Draining lymph node phenotyping by flow cytometry after 28-day dermal exposure; assay type: in vivo, B6C3F1 mice; conditions: 28 days
Method in brief: (§2)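 Female B6C3F1 mice (5/group) received 25 μl/ear daily to the dorsal ears in acetone. About 24 h after the last dose, tissues went into RPMI: both auricular dLNs, half spleen and one ear pinna. Single-cell suspensions were acquired on an LSR II, with populations gated per supplemental strategy and FMO gating controls. Results are mean ± SE, n=5, by one-way ANOVA.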

[3] = test system: ear pinna; experiment: Skin; assay type: in vivo, B6C3F1 mice; conditions: dermal, 28 days
Method in brief: as §1

[4] = test system: kidney, spleen; experiment: Kidney and spleen histopathology after 28-day dermal exposure; assay type: in vivo, B6C3F1 mice; conditions: 1.25–5%, 28 days, data not shown
Method in brief: (§3)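 Female B6C3F1 mice (5/group) received 25 μl/ear on the dorsal ear surfaces daily, with acetone as vehicle. Tissues were formalin-fixed about 24 h after the last dose: liver remainder, half spleen, right kidney and half ear pinna. Sections were paraffin-embedded, cut at 5 μm and stained with H&E. A veterinary pathologist read them per STP guideline and graded 1 (minimal) to 5 (severe) by extent.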

[5] = test system: B6C3F1 mice; experiment: Serum chemistries after 28-day dermal exposure; assay type: in vivo; conditions: 5%, 28 days
Method in brief: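 Female B6C3F1 mice received daily dorsal ear application (25 μl/ear, acetone vehicle). About 24 h after the last dose, blood was taken by cardiac puncture. Serum was separated by centrifugation and stored at −20 °C. ALKP, BUN, glucose and cholesterol were read on a Catalyst DX analyzer. Data are mean ± SE of 4–5 mice, ANOVA with Dunnett's; ALKP was also tested by linear regression (p < 0.05).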

[6] = PFAS concentration in pooled urine; assay type: in vivo, B6C3F1 mice; conditions: 5%, dermal, 28 days; 5 pooled samples
Method in brief: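 Urine was caught in a weigh boat as it was excreted during CO2 euthanasia, about 24 h after the final daily ear dose (25 μl/ear, acetone vehicle; female B6C3F1 mice). The 5 mice per group were pooled, with variable volume. Samples underwent solid-phase extraction and LC/MS/MS, as linear isomer for short-chain analytes and linear plus branched for the comparator. Each group gave a single value without statistics.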

[7] = test system: spleen; experiment: Spleen phenotyping by flow cytometry after 28-day dermal exposure; assay type: in vivo, B6C3F1 mice; conditions: 28 days
Method in brief: as §2

[8] = test system: ear pinna; experiment: Ear; assay type: in vivo, B6C3F1 mice; conditions: dermal, 28 days, mice affected of 5
Method in brief: as §3

O=C(O)C(F)(F)C(F)(F)C(F)(F)C(F)(F)C(F)(F)F [PFHxA, perfluorohexanoic acid]
liver Pparδ expression ([1]; 1.25%): decreasing
liver Acox1 gene expression ([1]; 2.5%): increase
liver Fabp1 gene expression ([1]; 2.5%): increased
liver Pparδ expression ([1]; 2.5%): decreasing
liver Cd36 gene expression, increase ([1]; 5%): 4.6 fold
liver Ehhadh gene expression, increase ([1]; 5%): 4.8 fold
liver Pparδ expression ([1]; 5%): decreasing
dLN B-cells cell number ([2]; 1.25%): 28.40 ± 6.63 × 10^5
dLN B-cells frequency ([2]; 1.25%): 18.06 ± 2.12%
dLN CD4^+ cell number ([2]; 1.25%): 5.93 ± 0.59 × 10^6
dLN CD4^+ frequency ([2]; 1.25%): 40.24 ± 1.70%
dLN CD8^+ cell number ([2]; 1.25%): 42.50 ± 4.15 × 10^5
dLN CD8^+ frequency ([2]; 1.25%): 28.94 ± 1.29%
dLN CD11b+ cell number ([2]; 1.25%): 16.20 ±3.71 × 10^4
dLN CD11b+ frequency ([2]; 1.25%): 1.04 ± 0.12%
dLN CD86 B-cells ([2]; 1.25%): 98.74 ±6.64 MFI
dLN CD86 DCs ([2]; 1.25%): 11.60 ± 1.51 MFI x 10^2
dLN Dendritic Cells cell number ([2]; 1.25%): 29.00 ±2.99 × 10^4
dLN Dendritic Cells frequency ([2]; 1.25%): 2.01 ± 0.22 %
dLN Eosinophils cell number ([2]; 1.25%): 96.70 ± 17.60 × 10^2
dLN MHCII B-cells ([2]; 1.25%): 7.07 ± 0.37 MFI × 10^2
dLN MHCII DCs ([2]; 1.25%): 57.30 ±2.79 MFI × IQ^2
dLN NK cell number ([2]; 1.25%): 11.60 ±0.64 × 10^4
dLN NK frequency ([2]; 1.25%): 0.82 ± 0.08%
dLN Neutrophils cell number ([2]; 1.25%): 18.80 ±5.25 × 10^2
dLN Total Cellularity ([2]; 1.25%): 15.00 ± 1.92 × 10^6
dLN B-cells cell number ([2]; 2.5%): 32.50 ± 3.50 × 10^5
dLN B-cells frequency ([2]; 2.5%): 15.94 ± 0.38%
dLN CD4^+ cell number ([2]; 2.5%): 8.16 ± 0.58 × 10^6
dLN CD4^+ frequency ([2]; 2.5%): 40.56 ± 1.03%
dLN CD8^+ cell number ([2]; 2.5%): 56.80 ± 5.72 × 10^5
dLN CD8^+ frequency ([2]; 2.5%): 27.94 ± 0.36%
dLN CD11b+ cell number ([2]; 2.5%): 25.30 ± 2.29 × 10^4
dLN CD11b+ frequency ([2]; 2.5%): 1.25 ± 0.04 %
dLN CD86 B-cells ([2]; 2.5%): 93.54 ± 1.71 MFI
dLN CD86 DCs ([2]; 2.5%): 13.20 ± 1.29 MFI x 10^2
dLN Dendritic Cells cell number ([2]; 2.5%): 47.00 ± 5.39 × 10^4
dLN Dendritic Cells frequency ([2]; 2.5%): 2.32 ± 0.14 %
dLN Eosinophils cell number ([2]; 2.5%): 140.00 ± 17.30 × 10^2
dLN MHCII B-cells ([2]; 2.5%): 7.16 ± 0.11 MFI × 10^2
dLN MHCII DCs ([2]; 2.5%): 63.50 ± 5.71 MFI × IQ^2
dLN NK cell number ([2]; 2.5%): 19.50 ± 2.26 × 10^4
dLN NK frequency ([2]; 2.5%): 0.95 ± 0.03 %
dLN Neutrophils cell number ([2]; 2.5%): 21.50 ± 1.28 × 10^2
dLN Total Cellularity ([2]; 2.5%): 20.30 ± 1.81 × 10^6
dLN B-cells cell number ([2]; 5%): 37.30 ± 1.54 × 10^5
dLN B-cells frequency ([2]; 5%): 17.38 ± 0.94%
dLN CD4^+ frequency ([2]; 5%): 41.58 ± 0.62%
dLN CD8^+ cell number ([2]; 5%): 58.40 ± 4.46 × 10^5
dLN CD8^+ frequency ([2]; 5%): 26.82 ± 0.64%
dLN CD11b+ cell number ([2]; 5%): 26.00 ± 3.54 × 10^4
dLN CD11b+ frequency ([2]; 5%): 1.18 ± 0.11%
dLN CD86 B-cells ([2]; 5%): 101.54 ± 3.64 MFI
dLN CD86 DCs ([2]; 5%): 9.15 ± 0.71 MFI x 10^2
dLN Dendritic Cells cell number ([2]; 5%): 35.40 ± 5.48 × 10^4
dLN Dendritic Cells frequency ([2]; 5%): 1.60 ± 0.19%
dLN Eosinophils cell number ([2]; 5%): 142.00 ± 22.90 × 10^2
dLN MHCII B-cells ([2]; 5%): 8.02 ± 0.64 MFI × 10^2
dLN NK cell number ([2]; 5%): 17.70 ± 2.11 × 10^4
dLN NK frequency ([2]; 5%): 0.80 ± 0.06%
dLN Neutrophils cell number ([2]; 5%): 16.70 ± 2.99 × 10^2
dLN Total Cellularity ([2]; 5%): 21.70 ± 1.26 × 10^6
skin Pparδ gene expression ([3]; 1.25–5%): no changes
skin Flg gene expression ([3]; 2.5%): increased
skin Pparγ gene expression ([3]; 2.5%): decreased
skin Flg gene expression ([3]; 5%): increased
skin Lor gene expression ([3]; 5%): increased
skin PPARα gene expression ([3]; 5%): decreased
skin Pparγ gene expression ([3]; 5%): decreased
skin S100a8 gene expression, increase ([3]; 5%): 16.8 fold
microscopic observations in the kidney or the spleen [4]: No PFPeA, PFHxA, or PFHpA-related microscopic observations
serum glucose, increase compared to vehicle control [5]: 27%
urine PFAS concentration [6]: 1700 µg/mL
spleen MFI of CD86 on B-cells ([7]; 2.5%): increase
spleen NK cell frequency ([7]; 2.5%): increase
spleen frequency of CD11b + Ly6C + cells ([7]; 2.5%): significant decrease
spleen MFI of CD86 on B-cells ([7]; 5%): increase
spleen frequency of CD11b + Ly6C + cells ([7]; 5%): significant decrease
Ear: Degeneration/regeneration, cartilage, focal, Mild (incidence) ([8]; 1.25%): 0
Ear: Fibrosis, dermis, focal, Minimal (incidence) ([8]; 1.25%): 0
Ear: Hyperkeratosis, epidermis, focal, Mild (incidence) ([8]; 1.25%): 0
Ear: Hyperkeratosis, epidermis, focal, Minimal (incidence) ([8]; 1.25%): 1
Ear: Hyperplasia, epidermis, focal, Mild (incidence) ([8]; 1.25%): 0
Ear: Hyperplasia, epidermis, focal, Minimal (incidence) ([8]; 1.25%): 5/5 and 5
Ear: Inflammation, mixed cell, dermis, Minimal (incidence) ([8]; 1.25%): 0
Ear: Inflammation, mononuclear cell, dermis, Minimal (incidence) ([8]; 1.25%): 0
Ear: Necrosis, epidermis, multifocal, Minimal (incidence) ([8]; 1.25%): 0
Ear: Degeneration/regeneration, cartilage, focal, Mild (incidence) ([8]; 2.5%): 0
Ear: Fibrosis, dermis, focal, Minimal (incidence) ([8]; 2.5%): 0
Ear: Hyperkeratosis, epidermis, focal, Mild (incidence) ([8]; 2.5%): 0
Ear: Hyperkeratosis, epidermis, focal, Minimal (incidence) ([8]; 2.5%): 4/5 and 4
Ear: Hyperplasia, epidermis, focal, Mild (incidence) ([8]; 2.5%): 0
Ear: Hyperplasia, epidermis, focal, Minimal (incidence) ([8]; 2.5%): 5/5 and 5
Ear: Inflammation, mixed cell, dermis, Minimal (incidence) ([8]; 2.5%): 0
Ear: Inflammation, mononuclear cell, dermis, Minimal (incidence) ([8]; 2.5%): 0
Ear: Necrosis, epidermis, multifocal, Minimal (incidence) ([8]; 2.5%): 0
Ear: Degeneration/regeneration, cartilage, focal, Mild (incidence) ([8]; 5%): 1
Ear: Fibrosis, dermis, focal, Minimal (incidence) ([8]; 5%): 5/5 and 5
Ear: Hyperkeratosis, epidermis, focal, Mild (incidence) ([8]; 5%): 3/5 and 3
Ear: Hyperkeratosis, epidermis, focal, Minimal (incidence) ([8]; 5%): 2/5 and 2
Ear: Hyperplasia, epidermis, focal, Mild (incidence) ([8]; 5%): 4/5 and 4
Ear: Hyperplasia, epidermis, focal, Minimal (incidence) ([8]; 5%): 1
Ear: Inflammation, mixed cell, dermis, Minimal (incidence) ([8]; 5%): 4/5 and 4
Ear: Inflammation, mononuclear cell, dermis, Minimal (incidence) ([8]; 5%): 0
Ear: Necrosis, epidermis, multifocal, Minimal (incidence) ([8]; 5%): 0
